Test results as given in ChEMBL document CHEMBL2010670, “Discovery of a clinical stage multi-kinase inhibitor sodium (E)-2-{2-methoxy-5-[(2',4',6'-trimethoxystyrylsulfonyl)methyl]phenylamino}acetate (ON 01910.Na): synthesis, structure-activity relationship, and biological activity” (J Med Chem, 2011).
Active and inactive are the calls of the source. No cut-off for these calls is given here.

Columns and labels:
BT-20 = assay: Cytotoxicity against human BT20 cells after 96 hrs by trypan blue exclusion assay; type: functional, cell-based; settings: BT-20, 96 h
Method in brief: (§1)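 Cells grown in DMEM or RPMI with 10% FBS and penicillin-streptomycin, seeded at 1.0 × 10⁵ cells/mL/well in 6-well dishes. Compound added at a range of concentrations 24 h after seeding. Viable cells counted by trypan blue exclusion from duplicate wells after 96 h of exposure; dose-response end point.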

T47D = assay: Cytotoxicity against human T47D cells after 96 hrs by trypan blue exclusion assay; type: functional, cell-based
Method in brief: (§2)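 Cells grown in DMEM or RPMI with 10% FBS and 1 unit/mL penicillin-streptomycin, seeded at 1.0 × 10⁵ cells/mL/well in 6-well dishes; compound added 24 h later at various concentrations. After 96 h of treatment, viable cells counted by trypan blue exclusion in duplicate wells; dose-response end point.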

MCF7 = assay: Cytotoxicity against human MCF7 cells after 96 hrs by trypan blue exclusion assay; type: functional, cell-based; settings: MCF7, 96 h; method in brief: as §1
SK-BR-3 = assay: Cytotoxicity against human SKBR3 cells after 96 hrs by trypan blue exclusion assay; type: functional, cell-based; settings: SK-BR-3, 96 h; method in brief: as §2
BT-474 = assay: Cytotoxicity against human BT474 cells after 96 hrs by trypan blue exclusion assay; type: functional, cell-based; settings: BT-474, 96 h; method in brief: as §1
DU-145 [1] = assay: Cytotoxicity against human DU145 cells after 96 hrs by trypan blue exclusion assay; type: functional, cell-based; settings: Homo sapiens, DU-145, 96 h; method in brief: as §1
PC-3 = assay: Cytotoxicity against human PC3 cells after 96 hrs by trypan blue exclusion assay; type: functional, cell-based; settings: PC-3, 96 h; method in brief: as §1
OVCAR-3 = assay: Cytotoxicity against human OVCAR3 cells after 96 hrs by trypan blue exclusion assay; type: functional, cell-based; settings: OVCAR-3, 96 h; method in brief: as §1
MIA PaCa-2 = assay: Cytotoxicity against human MIAPaCa2 cells after 96 hrs by trypan blue exclusion assay; type: functional, cell-based; settings: MIA PaCa-2, 96 h; method in brief: as §1
[2] = Cytotoxicity against human U87 cells after 96 hrs by trypan blue exclusion assay; type: functional, cell-based, U-87MG ATCC; settings: U-87 MG; method in brief: as §2
NCI-H157 = assay: Cytotoxicity against human NCI-H157 cells after 96 hrs by trypan blue exclusion assay; type: functional, cell-based; settings: NCI-H157, 96 h; method in brief: as §1
A549 [3] = assay: Cytotoxicity against human A549 cells after 96 hrs by trypan blue exclusion assay; type: functional, cell-based; settings: A549, 96 h; method in brief: as §1
NCI-H1975 = assay: Cytotoxicity against human NCI-H1975 cells after 96 hrs by trypan blue exclusion assay; type: functional, cell-based; settings: NCI-H1975, 96 h; method in brief: as §1
NCI-H187 = assay: Cytotoxicity against human NCI-H187 cells after 96 hrs by trypan blue exclusion assay; type: functional, cell-based; settings: NCI-H187, 96 h; method in brief: as §1
NCI-H417 = assay: Cytotoxicity against human NCI-N417 cells after 96 hrs by trypan blue exclusion assay; type: functional, cell-based; settings: NCI-H417, 96 h; method in brief: as §1
AGS = assay: Cytotoxicity against human AGS cells after 96 hrs by trypan blue exclusion assay; type: functional, cell-based; method in brief: as §1
[4] = Cytotoxicity against human RF1 cells after 96 hrs by trypan blue exclusion assay; type: functional, cell-based; settings: RF1, 96 h; method in brief: as §2
[5] = Cytotoxicity against human RF48 cells after 96 hrs by trypan blue exclusion assay; type: functional, cell-based; settings: RF48, 96 h; method in brief: as §2
COLO 205 = assay: Cytotoxicity against human COLO205 cells after 96 hrs by trypan blue exclusion assay; type: functional, cell-based; settings: COLO 205, 96 h; method in brief: as §1
DLD-1 = assay: Cytotoxicity against human DLD1 cells after 96 hrs by trypan blue exclusion assay; type: functional, cell-based; settings: DLD-1, 96 h; method in brief: as §1
HCT-116 = assay: Cytotoxicity against human HCT116 cells after 96 hrs by trypan blue exclusion assay; type: functional, cell-based; settings: HCT-116, 96 h; method in brief: as §1
HCT-15 = assay: Cytotoxicity against human HCT15 cells after 96 hrs by trypan blue exclusion assay; type: functional, cell-based; settings: HCT-15, 96 h; method in brief: as §1
[6] = Cytotoxicity against human COLO320 cells after 96 hrs by trypan blue exclusion assay; type: functional, cell-based; settings: COLO 320, 96 h; method in brief: as §1
SW480 = assay: Cytotoxicity against human SW480 cells after 96 hrs by trypan blue exclusion assay; type: functional, cell-based; settings: SW480, 96 h; method in brief: as §2
K562 = assay: Cytotoxicity against human K562 cells after 96 hrs by trypan blue exclusion assay; type: functional, cell-based; settings: Homo sapiens, K562, 96 h; method in brief: as §1
MOLT-4 = assay: Cytotoxicity against human MOLT4 cells after 96 hrs by trypan blue exclusion assay; type: functional, cell-based; settings: MOLT-4, 96 h; method in brief: as §1
[7] = Cytotoxicity against human Z138C cells after 96 hrs by trypan blue exclusion assay; type: functional, cell-based; method in brief: as §2
[8] = Cytotoxicity against human GRANTA-519 cells after 96 hrs by trypan blue exclusion assay; type: functional, cell-based; settings: Granta-519, 96 h; method in brief: as §1
LP-1 = assay: Cytotoxicity against human LP-1 cells after 96 hrs by trypan blue exclusion assay; type: functional, cell-based; settings: LP-1, 96 h; method in brief: as §1
U-266 = assay: Cytotoxicity against human U266 cells after 96 hrs by trypan blue exclusion assay; type: functional, cell-based; settings: U-266, 96 h; method in brief: as §2
OPM-2 = assay: Cytotoxicity against human OPM2 cells after 96 hrs by trypan blue exclusion assay; type: functional, cell-based; settings: OPM-2, 96 h; method in brief: as §1
[9] = Cytotoxicity against human […] cells after 96 hrs by trypan blue exclusion assay; type: functional, cell-based; method in brief: as §2
Daudi = assay: Cytotoxicity against human Daudi cells after 96 hrs by trypan blue exclusion assay; type: functional, cell-based; method in brief: as §1
Raji = assay: Cytotoxicity against human Raji cells after 96 hrs by trypan blue exclusion assay; type: functional, cell-based; method in brief: as §2
[10] = Cytotoxicity against human NAMALWA cells after 96 hrs by trypan blue exclusion assay; type: functional, cell-based; settings: NAMALVA; method in brief: as §1
[11] = Cytotoxicity against human MES-SA cells assessed as cell viability after 96 hrs by trypan blue exclusion; type: functional, cell-based; method in brief: as §1
[12] = Cytotoxicity against multidrug-resistant human MES-SA/Dx5 cells assessed as cell viability after 96 hrs by trypan blue exclusion; type: functional, cell-based; settings: MES-SA/Dx5, 96 h; method in brief: as §2
CCRF-CEM = assay: Cytotoxicity against human CEM cells assessed as cell viability after 96 hrs by trypan blue exclusion; type: functional, cell-based; method in brief: as §1
CEM/C2 = assay: Cytotoxicity against multidrug-resistant human CEM/C2 cells assessed as cell viability after 96 hrs by trypan blue exclusion; type: functional, cell-based; settings: CEM/C2, 96 h; method in brief: as §2
2008 = assay: Cytotoxicity against human 2008 cells assessed as cell viability after 96 hrs by trypan blue exclusion; type: functional, cell-based; settings: Homo sapiens, 2008, 96 h; method in brief: as §1
[13] = Cytotoxicity against multidrug-resistant human 2008/17/4 cells assessed as cell viability after 96 hrs by trypan blue exclusion; type: functional, cell-based; method in brief: as §2
DU-145 [14] = assay: Cell cycle arrest in human DU145 cells assessed as accumulation of cells in G2/M phase after 24 hrs by propidium iodide staining-based flow cytometric analysis; type: functional
Method in brief: (§3)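 DMEM with 10% FBS; 1.0 × 10⁶ cells/dish, treated 24 h after plating and harvested 24 h after treatment. Trypsinized cells were pooled with floating cells, PBS-washed and fixed in ice-cold 70% ethanol for ≥24 h. Cells were stained with propidium iodide plus RNase A for 30 min at 37 °C. DNA content was read by flow cytometry with cell-cycle modelling.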

DU-145 [15] = assay: Cell cycle arrest in human DU145 cells assessed as accumulation of cells containing subG1 content of DNA at 0.1 to 1 uM after 24 hrs by propidium iodide staining-based flow cytometric analysis; type: functional; method in brief: as §3
DU-145 [16] = assay: Induction of apoptosis in human DU145 cells assessed as PARP1 cleavage at 0.25 to 5 uM after 48 hrs by Western blot analysis; type: functional, cell-based
Method in brief: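 DU145 or HFL-1 cells plated at 3.0 × 10⁶ per […], treated 24 h later with DMSO or compound for 48 h. Frozen pellets lysed in 1% NP40/PBS with protease inhibitors. Equal protein run on 10% SDS-PAGE, transferred to nitrocellulose, probed with anti-PARP antibody, ECL detection.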

A549 [17] = assay: Induction of apoptosis in human A549 cells assessed as cell viability at 0.25 uM after 24 hrs by fluorescence assay; type: functional, cell-based
Method in brief: (§4)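 A549 cells seeded at 3,600 cells/well in DMEM + 10% FBS, adhered overnight at 37 °C, then exposed to varying compound concentrations or DMSO for 24 h. Viability read first as fluorescence 3 h after CellTiter-Blue addition. Caspase-Glo 3/7 was then added to the same wells, developed 2 h at room temperature, and luminescence read; n=3.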

A549 [18] = assay: Induction of apoptosis in human A549 cells assessed as caspase 3/7 activity at 0.25 uM after 24 hrs by luminescence assay; type: functional, cell-based; method in brief: as §4

COc1cc(OC)c(/C=C/S(=O)(=O)Cc2ccc(OC)c(N)c2)c(OC)c1
IC50 (BT-20): 30 nM | IC50 (T47D): 3 nM | IC50 (MCF7): 1 nM | IC50 (SK-BR-3): 3 nM | IC50 (BT-474): 2 nM | IC50 (DU-145 [1]): 4 nM | IC50 (PC-3): 6 nM | IC50 (OVCAR-3): 3 nM | IC50 (MIA PaCa-2): 3 nM | IC50 [2]: 3 nM | IC50 (NCI-H157): 4 nM | IC50 (A549 [3]): 3 nM | IC50 (NCI-H1975): 3 nM | IC50 (NCI-H187): 4 nM | IC50 (NCI-H417): 3 nM | IC50 (AGS): 3 nM | IC50 [4]: 2 nM | IC50 [5]: 1 nM | IC50 (COLO 205): 5 nM | IC50 (DLD-1): 5 nM | IC50 (HCT-116): 3 nM | IC50 (HCT-15): 3 nM | IC50 [6]: 3 nM | IC50 (SW480): 5 nM | IC50 (K562): 2.5 nM | IC50 (MOLT-4): 4 nM | IC50 [7]: 3 nM | IC50 [8]: 3 nM | IC50 (LP-1): 3 nM | IC50 (U-266): 3 nM | IC50 (OPM-2): 3 nM | IC50 [9]: 3 nM | IC50 (Daudi): 3 nM | IC50 (Raji): 2 nM | IC50 [10]: 5 nM | IC50 [11]: 4 nM | IC50 [12]: 4 nM | IC50 (CCRF-CEM): 10 nM | IC50 (CEM/C2): 10 nM | IC50 2008: 3 nM | IC50 [13]: 3 nM

COc1cc(OC)c(/C=C/S(=O)(=O)Cc2ccc(OC)c(NCC(=O)O)c2)c(OC)c1
Activity (DU-145 [14]): Dose-dependent effect | Activity (DU-145 [15]): Active | Activity (DU-145 [16]): Active | Activity (A549 [17]): Active | Activity (A549 [18]): Active
